Several values for one entry are separate records, joined by “and”; a condition that tells them apart may be missing. Equal values may be shown once.
Key:
[1] = Second in vivo toxicokinetic study, metabolic profile in gut and plasma; design: species or system male Wistar rats; conditions: urine 0 to 2 h of one animal, after 500 mg/kg bw 14C‐3‐NOP
Outline: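 Single oral dose of 500 mg/kg bw 14C-labelled test compound to male Wistar rats. One animal per time point was killed at 1, 2 and 3 h post-dose and blood was collected. Stomach, small intestine, caecum and colon contents were removed for total radioactivity. Metabolites were characterised by NMR and/or LC/MS.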

[2] = ADME of 14C‐3‐NOP following single or multiple oral administration; assay type: in vivo, rat; conditions: 500 mg/kg 14C‐3‐NOP, 1 h
[3] = system: testes and epididymides; Sertoli cells; experiment: Mechanistic toxicity studies; design: species or system rats, dogs and non‐human primates
[4] = First in vivo toxicokinetic study; design: species or system male Wistar rats; conditions: after 500 mg/kg bw 14C‐3‐NOP
Outline: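 Male Wistar rats received a single oral dose of 500 mg/kg bw 14C-labelled test compound under OECD TG 417 and were killed 48 h post-dose. Total radioactivity was measured in plasma, excreta and selected organs and tissues. Tissue levels were expressed as μg test-compound-eq/g and recovery as % of applied dose.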

[5] = ADME in a lactating goat; assay type: in vivo
[6] = system: Holstein Friesian dairy cows; experiment: Tolerance study in dairy cows; assay type: in vivo
[7] = Tolerance study in dairy cows; assay type: in vivo; conditions: female, Holstein Friesian, cattle, liver, kidney, muscle, fat, oral
[8] = system: peripheral blood reticulocytes; experiment: In vivo micronucleus assay of NOPA in peripheral blood reticulocytes; design: species or system Fischer 344 Big Blue rats; conditions: days 4 and 29
Outline: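 Fischer 344 Big Blue rats, six per sex per group, were given the metabolite by oral gavage once daily for 28 days at 10 mL/kg in phosphate-buffered saline, pH 7.4. Males received 0, 150, 300 or 600 mg/kg bw/day and females 0, 250, 500 or 1,000 mg/kg bw/day. Peripheral blood was sampled on days 4 and 29, and micronucleated reticulocytes were counted by flow cytometry. Kit positive-control samples were run; there was no concurrent positive group.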

[9] = Consumer exposure calculation to NOPA
[10] = system: Salmonella Typhimurium strains TA1535, TA1537, TA98, TA100, and Escherichia coli strain WP2 uvrA; experiment: Bacterial reverse mutation assay of NOPA; assay type: cell-based; conditions: strains TA1535 and TA100, presence and absence of S9 mix, up to 5,000 μg/plate
Outline: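 Plate-incorporation reverse mutation test on the metabolite in S. Typhimurium TA1535, TA1537, TA98 and TA100 and E. coli WP2 uvrA, with and without liver microsomal activation. Concentrations were 3, 10, 33, 100, 333, 1,000, 2,500 and 5,000 μg/plate. Each concentration and each control was plated in triplicate, and positive and negative controls were included.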

[11] = ADME in four lactating cows; assay type: in vivo
[12] = system: whole blood human lymphocytes; experiment: In vitro micronucleus test of NOPA; assay type: cell-based; conditions: 229 to 1,321 μg/mL, with and without metabolic activation
Outline: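 GLP micronucleus test (OECD TG 487) on the metabolite (purity 98.4%) in human whole-blood lymphocytes. Three concentrations from 229 to 1,321 μg/mL (top about 10 mmol/L) were analysed. Treatments were a short exposure (4 + 20 h recovery) with and without metabolic activation, and a continuous treatment without activation. Micronuclei were scored.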

[13] = system: CByB6F1 Hybrid mice; experiment: 28‐day oral gavage study with toxicokinetic evaluation of NOPA; assay type: in vivo; conditions: both sexes
[14] = as above; assay type: in vivo, CByB6F1 Hybrid mice; conditions: CByB6F1 Hybrid, mouse, plasma, oral, 700 mg/kg
[15] = Feeding study 1 in beef cattle, NOPA in plasma; assay type: in vivo; conditions: bovine, oral, 284 mg/kg
[16] = Second goat experiment, pre‐dosed 5 days; assay type: in vivo, lactating goat

In the case of `O=C(O)CCO` [3‐HPA, 3‐hydroxy‐propionic acid], the “Urinary metabolite, share of the urine radioactivity” value [1] is reported as 58%, the Metabolite in epididymis [2] is reported as 60 % TRR and the Metabolite in testes [2] is reported as 84 % TRR. For the same compound, the “Metabolite in the small intestine” value ([2]; females) was 46.5 % of TRR, the “Metabolite in the small intestine” value ([2]; males) was 34.8 % of TRR and the Testicular/epididymal findings ([3]; 10 days after sc administration) was “absence of any testicular/epididymal abnormality”. For the same compound, the “Urinary metabolite, share of the dose administered” value [4] was 7.2% and the “Urinary metabolite, share of the urine radioactivity” value [4] was 47.5%.

With `O=C(O)CCO[N+](=O)[O-]` [NOPA, 3‐nitrooxypropionic acid] the “Nitrate esters in milk, not detectable (LOD)” value ([5]; milk collected 0–8 h post‐dose) was under 0.82 mg 3‐NOP‐equivalent/kg, the “Nitrate esters in milk, not detectable (LOD)” value ([5]; milk collected 8–24 h post‐dose) was under 0.43 mg 3‐NOP‐equivalent/kg and the “NOPA in milk, median of samples above 1 μg/kg” value ([6]; 80 mg 3‐NOP/kg feed DM) was 1.74 µg/kg. The “NOPA in milk, median of samples above 1 μg/kg” value ([6]; 100 mg 3‐NOP/kg feed DM, 7 cows) was 1.52 µg/kg, the concentration at 57 day [7] was under 5 ng/g and the “Urinary metabolite, share of the urine radioactivity” value [1] was 20%. The “Incidence of MN‐RETs” value [8] was “No significant increases in the incidence of MN‐RETs”, the “Consumer exposure, maximum HRP” value ([9]; Adolescents) was 0.2260 μg/kg bw per day and the “Consumer exposure, maximum HRP” value ([9]; Adults) was 0.1293 μg/kg bw per day. The “Consumer exposure, maximum HRP” value ([9]; Elderly) was 0.1162 μg/kg bw per day, the “Consumer exposure, maximum HRP” value ([9]; Infants) was 0.4542 μg/kg bw per day and the “Consumer exposure, maximum HRP” value ([9]; Other children) was 0.6 μg/kg bw per day and 0.5952 μg/kg bw per day. The “Consumer exposure, maximum HRP” value ([9]; Toddlers) was 0.4674 μg/kg bw per day, the “Consumer exposure, maximum HRP” value ([9]; Very elderly) was 0.1266 μg/kg bw per day and the “Maximum HRP as share of the established ADI” value ([9]; other children, ADI 1 mg/kg bw per day) was 0.06%. For the same compound, the “Gene mutations in bacteria” value [10] was “induced gene mutations by base pair substitutions”, the “Amount in urine, not detected above the LOQ” value ([11]; any urine sample) was ≤ 0.1 % of the dose and the “3‐NOP and NOPA in total excreta, worst‐case scenario” value ([11]; dairy cows) was at most 0.2%. The “Residue in milk, not found above the LOQ” value ([11]; in vivo) was under 8 μg 3‐NOP‐equivalents/kg, the “Residue in tissues, not found above the LOQ” value ([11]; in vivo) was under 21 μg 3‐NOP‐equivalents/kg and the Frequency of micronuclei [12] was “No significant increase in the frequency of micronuclei”. The “Time of rapid increase of NOPA plasma concentration” value [13] was under 1 h, the half-life ([14]; female) was 42 to 72 min and the half-life ([14]; male) was 30 to 84 min. For the same compound, the “Susceptibility of Sertoli cells from dogs” value ([3]; ex vivo/in vitro cultures of seminiferous tubuli) was “not susceptible”, the concentration at 180 min [15] was 0.0223 to 0.207 µg/mL and the “Nitrate esters in the aqueous phase of plasma, not detectable (LOD)” value ([16]; LOD ≤ 0.07) was under 0.07 mg/kg. The “Nitrate esters in the aqueous milk fraction, not detectable (LOD)” value ([16]; LOD ≤ 0.21) was under 0.21 mg/kg.

With `O=C(O)C1OC(OCCCO[N+](=O)[O-])C(O)C(O)C1O` (stereo not shown) [glucuronide of 3‐NOP] the “Urinary metabolite, share of the urine radioactivity” value [1] was 11%.

From paper PMC8603004 (EFSA Journal, 2021)
